How the values were obtained:
MS2 coat protein [1] = test: apparent Kd, MS2 coat protein; higher = weaker binding; RNA-MaP array; theophylline 2 mM where present
Summary of the method: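 Two titrations, one without ligand and one with constant ligand, were run with SNAP-549-labelled MS2 coat protein from 0.7 or 1.5 nM, doubling to 3 µM. The targets were designs transcribed by stalled E. coli RNA polymerase on Illumina sequencing-chip clusters, in 100 mM Tris-HCl pH 7.5, 80 mM KCl, 4 mM MgCl2, BSA, DTT, yeast tRNA and Tween-20. The apparent Kd is the median of filtered per-cluster binding-curve fits, with green signal normalised to red-channel RNA signal and control-cluster median Fmax.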

MS2 coat protein [2] = test: apparent Kd, MS2 coat protein; higher = weaker binding; RNA-MaP array
Summary of the method: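 Apparent Kd was taken as the median of binding curves fitted cluster by cluster. The designed RNAs were made by transcription of sequenced DNA templates on an Illumina sequencing chip and exposed to fluorescently labeled MS2 coat protein (1.5 nM to 3 μM) at room temperature, with or without input ligand, for 0.8–1.5 h at the lowest and 10–20 min at the highest concentrations. Any design measured on fewer than 10 clusters was left out.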

[3] = designed as: OFF switch for theophylline, no ligand
[4] = ligand present: theophylline, designed as: OFF switch for theophylline
[5] = designed as: ON switch for theophylline, no ligand
[6] = ligand present: theophylline, designed as: ON switch for theophylline
[7] = designed as: OFF switch for flavin mononucleotide, no ligand
[8] = ligand present: flavin mononucleotide, designed as: OFF switch for flavin mononucleotide

Sequence	apparent Kd (MS2 coat protein [1]; [3]) [nM]	apparent Kd (MS2 coat protein [1]; [4]) [nM]	also measured
GCUUGGGUGGCACAGCCCUGGCAGUGCGAUACCAGCACGGUAACGUGCCCUUGGCAGCGCACAUGAGGAUCACCCAUGUGGUGCG	69.5	345	
AGACAUGAGGAUCACCCAUGUAGUAUGGAUACCAGAUCCAGAUUUAUCCCUUGGCAGCUGUGGUACAGCGUUGCAUCGCUCCUAG	32.3	34.5	
GCACCAGGUACGGAUACCAGCUAUAGGCCCAAUGGGCGACAUGAGGAUCACCCAUGUGAUGGCCCUUGGCAGCUGUACCUGGUGC			apparent Kd (MS2 coat protein [1]; [5]): 211 nM; apparent Kd (MS2 coat protein [1]; [6]): 24.1 nM
GCACGACAUGAGGAUCACCCAUGUGCAGAUACCAGUAAUGUAUAUUACCCUUGGCAGCUGAGUAGAUCUGGAGGGCUAUAGGUAA			apparent Kd (MS2 coat protein [1]; [5]): 13.8 nM; apparent Kd (MS2 coat protein [1]; [6]): 20.8 nM
UUAAAUGUGACGGAUACCAGCGUGUUGUAGAACAUGAGGAUCACCCAUGUAGUGAUCAAGCGCCCUUGGCAGCUGGUAUGUUUGA			apparent Kd (MS2 coat protein [1]; [5]): 191 nM; apparent Kd (MS2 coat protein [1]; [6]): 300 nM
UAUAGUGUGAUGGAUACCAGCAGAGAAAACGUUUAUCCUAACAUGAGGAUCACCCAUGUAUGCCCUUGGCAGCUGUUGUGUUAUA	31.7	31.8	
GAUGAACUAUUUGAUACCAGACUACAUGAGGAUCACCCAUGUGAGUUUCGUCCUCUGCCAGUCCCUUGGCAGCAAAUAGUUUAUC	18.9	194	
AUAACAUGAGGAUCACCCAUGUAAGCAGAUACCAGCUAGGAAACUAGCCCUUGGCAGCUGCAAGGUGAUCCUAAUGCAGCUGCAA	154	119	
CUUAUAGUAACUGAUACCAGUGUACUGACAUGAGGAUCACCCAUGUUGGGUUUUGUUGUACACCCUUGGCAGCAGAAUCUAUAAG	69.5	86.6	
UCUUUCUAUAGUGAUACCAGACGUACAUGAGGAUCACCCAUGUUACAUUCUUGGUUAAAAGUCCCUUGGCAGCACGAUUUGUUCG	9.51	10.2	
CUCGAGGCCGGUGAUACCAGACACGAAACUAUACAUGAGGAUCACCCAUGUCAAACAACGGUCCCUUGGCAGCAUGGGUGUAUCC			apparent Kd (MS2 coat protein [1]; [5]): 68.9 nM; apparent Kd (MS2 coat protein [1]; [6]): 64.5 nM
UACACAUGACAUGAUACCAGCCCAUGUGAACAUGAGGAUCACCCAUGUAUGAGGACAUGAGGCCCUUGGCAGCAUGUAUACAUGA			apparent Kd (MS2 coat protein [1]; [5]): 10.2 nM; apparent Kd (MS2 coat protein [1]; [6]): 10.2 nM
UUAAUGGAGCUUUUAUUUACGAUUUCUGAUACCAGUGUUUCAUUUCACCCUUGGCAGCAGUGACAUGAGGAUCACCCAUGUAAUA			apparent Kd (MS2 coat protein [1]; [5]): 25.7 nM; apparent Kd (MS2 coat protein [1]; [6]): 22.8 nM
UGACAUUGCUCAGAUACCAGACAUGAGGAUCACCCAUGUACCGAGGUACCCGAAAGGAAUGUCCCUUGGCAGCUGAGCAAUGUCU	10.9	152	
AUGUAAGUGGUGUCACUGUGGUCUAGUGAUACCAGUAUCGAAAGAUACCCUUGGCAGCGCUAGAACAUGAGGAUCACCCAUGUUU	68.8	34.3	
GCUGUAAGUGCAGAUACCAGCAAGUGAUAUUUCAUAUGACAUGAGGAUCACCCAUGUAACUGCCCUUGGCAGCUGCACUUACAGC			apparent Kd (MS2 coat protein [1]; [5]): 213 nM; apparent Kd (MS2 coat protein [1]; [6]): 24.9 nM
UAUAUAUAUAUUGAUACCAGCAGAGAAAACGUUUAUCCUAACAUGAGGAUCACCCAUGUAUGCCCUUGGCAGCGGUAUAUAUAUA	25.7	38	
CGGUUUGUGAUGGAUACCAGCAGAGAAAAUGUUUAUCCUAACAUGAGGAUCACCCAUGUGUGCCCUUGGCAGCUGUUGUGGGCUG	50.5	84.9	
AGCCUCAUACAUGAGGAUCACCCAUGUGAUACCAGUCAGGAAACUGACCCUUGGCAGCGCAUGAGGAUCACCCAUGUGCGAGGCA	43.5	192	
CGUAUUGUAACUGAUACCAGUGUACUGACAUGAGGAUCACCCAUGUUGGGUUUUGUUGUACACCCUUGGCAGCAGAAUCAAUACG	68.7	122	
AAACUUACAGGAUAUACAUGAGGAUCACCCAUGUAAACGAAACACCAGGUGAUAGUGGGUAGAAGGGAAUAAAC			apparent Kd (MS2 coat protein [2]; [7]): 22.7 nM; apparent Kd (MS2 coat protein [2]; [8]): 18.5 nM
UCCAGACAUGAGGAUCACCCAUGUUGUGAUACCAGAACCGUGGAGUUCCCUUGGCAGCACUAAGAAGUUCCUGGAUCAGCUAGCG			apparent Kd (MS2 coat protein [2]; [5]): 27.6 nM; apparent Kd (MS2 coat protein [2]; [6]): 32.8 nM
GGUGAGUCAGGAUAUUGUGCAUUUGAGACCCACACGGGACACAAGAAGGGACAUGAGGAUCACCCAUGUGCUCA			apparent Kd (MS2 coat protein [2]; [7]): 9.73 nM; apparent Kd (MS2 coat protein [2]; [8]): 12.8 nM
UCAAUACAGUCGGCCGCCACUGUAACCAAACCUACAUACCAACAUGAGGAUCACCCAUGUUUAUACAGGACCGGGACCUCUAUGA			apparent Kd (MS2 coat protein [2]; designed as: ON switch for tryptophan, no ligand): 36.6 nM; apparent Kd (MS2 coat protein [2]; ligand present: tryptophan, designed as: ON switch for tryptophan): 28.5 nM
CCAGGGCUCGAGAAGGCCCGCGCGGUUCAGUACGUAGGUACAUGAGGAUCACCCAUGUCGGAUUGGGAGGAUAUCGAUUCUUGU			apparent Kd (MS2 coat protein [2]; designed as: ON switch for flavin mononucleotide, no ligand): 335 nM; apparent Kd (MS2 coat protein [2]; ligand present: flavin mononucleotide, designed as: ON switch for flavin mononucleotide): 80.1 nM
